Bioassay records from PubChem BioAssay.
In the library only some 2.3% were active in any assay of this set; here they are far more common.
TRPC4 block = inhibitors of mouse TRPC4 channel. Q9QUQ5. HEK293 TRPC4beta/mu-opioid, DAMGO-evoked Fluo4 calcium flux; active compounds read low. B-score at 10 µM. 0.39% of 300,000 active;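 active = B-score over 3 SD under the library average, no early fluorescence shift, positive overall ratio signal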
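test system = HEK293 cells with stable TRPC4beta plus mu-opioid receptor expression | detection = Fluo4 Ca2+ flux fluorescence | read-out = integrated fluorescence ratio relative to baseline, converted to per-well B score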
TRPC4 act = TRPC4 (mouse) channel activation; 0.49% of 310,000 active; B-score at 10 µM; HEK293 TRPC4beta/mu-opioid, Fluo4 calcium fluorescence; active compounds read high;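 active = B-score above 5 SD of library B-scores, and initial fluorescence ratio not above library mean plus 5 SD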;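 also: positive B-score marks a calcium rise read as TRPC4 activation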
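System: HEK293 cells stably co-expressing mouse TRPC4beta and mu-opioid receptor; Schedule: Fluo4 dye loading 45 min at room temperature, 110 s recording; Detection: Fluo4 fluorescence, kinetic; Evaluation: B-scored integrated calcium fluorescence ratio; Controls: buffer (low) and maximal DAMGO (high).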
TRPC6 inh = mouse TRPC6 channel inhibition; 1.1% of 310,000 active; Q61143; B-score at 10 µM; HEK293-TRPC6, membrane potential dye, ACh-evoked depolarization; active compounds read low; AID 2553;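 active = B-score under library mean minus 3 SD, initial fluorescence not abnormally high, positive integrated signal ratio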;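 also: B-score derived from integrated fluorescence ratio over the kinetic read; more negative B-score means stronger inhibition of depolarization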
TRPC6 activator = activates the mouse TRPC6 cation channel | Q61143 | HEK293-TRPC6 membrane potential dye fluorescence; active compounds read high | B-score at 10 µM | 0.13% of 310,000 active;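 active = B-score of the integrated fluorescence ratio above library mean plus 3 SD, and starting fluorescence ratio within library mean plus 5 SD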;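 also: higher score means more depolarization so channel activation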
TRPC4 potent = TRPC4 (mouse) allosteric potentiation | HEK293 TRPC4beta/mu-opioid, DAMGO EC20, Fluo-4 Ca2+ flux; active compounds read high | B-score at 10 µM | 0.42% of 310,000 active | AID 2227;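 active = B-score of calcium response area above 5 SD of library B-scores, with initial fluorescence ratio within 5 SD of library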
Hits are given with their value; n = inactive.

SMILES	TRPC4 block	TRPC4 act	TRPC6 inh	TRPC6 activator	TRPC4 potent
O=C(NCCc1c[nH]c2ccccc12)C(=O)NCC1OCCCN1S(=O)(=O)c1cccs1 (centres undefined)	n	n	n	n	n
COc1ccc(NS(=O)(=O)c2cccc(C(=O)Nc3cccc(C(=O)O)c3)c2)cc1	n	n	n	n	n
CCOc1ccc(C2Nc3cccc4cccc(c34)N2)cc1OC	n	n	n	n	n
O=C(Nc1ccc(F)cc1F)c1cc(-c2ccco2)on1	n	n	n	n	n
CN(C)CC/C=C1\c2cc(Cl)ccc2Sc2cc(F)c(F)cc21	n	n	-5.5	n	n
O=C(NCc1ccccn1)c1nc(Cn2cc([N+](=O)[O-])cn2)no1	n	n	n	n	n
CCCCc1ccc(NC(=O)CSc2nnc(C)c(=O)n2N)cc1	n	n	n	n	24
CCCCN(C)C(=O)c1cn(C)c2ccc(S(=O)(=O)N(C)C)cc2c1=O	n	n	n	n	14
Cn1c(-c2ccccc2)cnc1NCc1ccccc1	-6	n	n	n	n
Cc1ccccc1-n1c(=O)c2c(n3cnnc13)-c1ccccc1CC21CCCCC1	n	n	n	n	16
CN(CCCNC(=O)CCCOc1cc(=O)n(C)c2ccccc12)Cc1ccccc1	n	n	n	n	19
CC1CCCCC12NC(=O)N(CC(=O)NCCc1ccccn1)C2=O (centres undefined)	n	n	n	n	n
CCOCc1cn(CC(=O)c2ccc(Cl)cc2)c(C)nc1=N	-8	n	n	n	n
COc1ccccc1CNC(=O)CNC(=O)N1CC(=O)Nc2ccccc21	n	n	n	n	n
CCN(CC)CCOc1cccc(C(C)C)c1	n	n	n	n	n
Oc1ccccc1-c1cc(C(F)(F)C(F)F)[nH]n1	n	n	n	n	n
N#Cc1ccc(COC(=O)c2ccc3c(c2)OCO3)cc1	n	n	n	n	n
CCOC(=O)C1CCN(C(=O)CCNS(=O)(=O)c2ccc3c(c2)CCN3C(=O)CC)CC1	n	n	n	n	n
CN1CCCC(OC(=O)c2cc(Br)ccc2Cl)C1 (centres undefined)	n	126	n	n	10
Cc1ccc(Cl)cc1N1CCN(Cc2nc3c(c(=O)[nH]c(=O)n3C)n2Cc2ccccc2F)CC1	n	n	n	n	26
Cc1cc(C)c2nc(N(CCN(C)C)C(=O)c3ccc(S(=O)(=O)N(C)CC4CCCO4)cc3)sc2c1 (centres undefined)	n	n	n	n	n
Cc1[nH]c2ccccc2c1C(c1ccccn1)N1CCCC1 (centres undefined)	n	n	n	n	n
CCc1ccc2[nH]c(=O)c(CN(Cc3nnnn3C3CCCC3)C3CCCCC3)cc2c1	n	n	n	n	10
Cc1cccc(C(=O)OC2CCCN(C)C2)c1C (centres undefined)	n	95	n	n	n
Cc1ccc(-n2nc3c(c2NC(=O)C(C)(C)C)CS(=O)(=O)C3)cc1	n	n	n	n	n
SMILES	TRPC4 block	TRPC4 act	TRPC6 inh	TRPC6 activator	TRPC4 potent
c1ccc(N2CCN(c3nc(-c4ccccn4)nc4ccccc34)CC2)cc1	n	n	-5.6	n	n
O=C(COC(=O)CNC(=O)c1ccc(Cl)c([N+](=O)[O-])c1)NC(=O)c1ccccc1	n	n	n	n	n
Clc1ccc(SCCn2ccnc2)cc1	n	63	n	n	n
CCOC(=O)c1c(NC(=O)C(C)Sc2nnc(C)c(=O)[nH]2)sc2c1CCCC2 (centres undefined)	-6	n	n	n	n
CCOC(=O)C1(CCOC)CCN(Cc2ccncc2)CC1	n	n	n	n	n
CCOc1cccc2sc(N(CCN(CC)CC)C(=O)c3cccc(N4C(=O)CCC4=O)c3)nc12	n	n	n	n	n
CN(C)CCCN(C(=O)c1ccc(S(=O)(=O)N2CCc3ccccc3C2)cc1)c1nc2ccc(F)cc2s1	n	111	n	n	n
Cc1c(Cl)cccc1NC(=S)NCCc1ccccn1	n	60	n	n	n
O=C(Nc1ccccn1)c1ccc(Cl)c([N+](=O)[O-])c1	n	n	n	n	n
COc1ccc(NC(=S)NNC(=O)c2nnn(-c3ccccc3)c2C)cc1	n	n	n	n	n
CCCn1c(=O)c2ccccc2n2c(SCCOc3ccc(C)cc3)nnc12	-6	n	n	n	n
COc1ccc(NS(=O)(=O)c2ccc3c(c2)N(C(C)=O)CC(C)S3)c(OC)c1 (centres undefined)	n	n	n	n	n
